p97 inhibitor: human p97 ATPase inhibition. inhibition, % at 8 µM. recombinant p97 ATPase, Kinase-Glo ATP luminescence, 3 h. actives 0.42% (n = 220,000); in the data active = inhibition above about 15%;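 note: 0% = DMSO vehicle and 100% = wells lacking enzyme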
KCC2 mod: modulators of human KCC2 chloride dependent transport. Q9H2X9. actives 2.2% (n = 190,000). B-score of Tl+ flux slope (higher = more flux/activation; lower = inhibition) at 10 µM. KCC2 cells, thallium flux FluoZin-2 fluorescence;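 active = thallium flux slope and its plate-corrected score both differing from the plate sample mean at a set confidence after two filtering rounds, in either direction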;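 note: slope of fluorescence scaled to starting intensity during 10 to 20 s after thallium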
PKD1 inh: PKD1 (human) kinase inhibition. PKD1 kinase fluorescence polarization assay. actives 0.056% (n = 200,000). inhibition, % (test concentration not listed). AID 797. Q15139; in the data active = inhibition above about 50%
Target sequence (Q15139 whole entry, looked up): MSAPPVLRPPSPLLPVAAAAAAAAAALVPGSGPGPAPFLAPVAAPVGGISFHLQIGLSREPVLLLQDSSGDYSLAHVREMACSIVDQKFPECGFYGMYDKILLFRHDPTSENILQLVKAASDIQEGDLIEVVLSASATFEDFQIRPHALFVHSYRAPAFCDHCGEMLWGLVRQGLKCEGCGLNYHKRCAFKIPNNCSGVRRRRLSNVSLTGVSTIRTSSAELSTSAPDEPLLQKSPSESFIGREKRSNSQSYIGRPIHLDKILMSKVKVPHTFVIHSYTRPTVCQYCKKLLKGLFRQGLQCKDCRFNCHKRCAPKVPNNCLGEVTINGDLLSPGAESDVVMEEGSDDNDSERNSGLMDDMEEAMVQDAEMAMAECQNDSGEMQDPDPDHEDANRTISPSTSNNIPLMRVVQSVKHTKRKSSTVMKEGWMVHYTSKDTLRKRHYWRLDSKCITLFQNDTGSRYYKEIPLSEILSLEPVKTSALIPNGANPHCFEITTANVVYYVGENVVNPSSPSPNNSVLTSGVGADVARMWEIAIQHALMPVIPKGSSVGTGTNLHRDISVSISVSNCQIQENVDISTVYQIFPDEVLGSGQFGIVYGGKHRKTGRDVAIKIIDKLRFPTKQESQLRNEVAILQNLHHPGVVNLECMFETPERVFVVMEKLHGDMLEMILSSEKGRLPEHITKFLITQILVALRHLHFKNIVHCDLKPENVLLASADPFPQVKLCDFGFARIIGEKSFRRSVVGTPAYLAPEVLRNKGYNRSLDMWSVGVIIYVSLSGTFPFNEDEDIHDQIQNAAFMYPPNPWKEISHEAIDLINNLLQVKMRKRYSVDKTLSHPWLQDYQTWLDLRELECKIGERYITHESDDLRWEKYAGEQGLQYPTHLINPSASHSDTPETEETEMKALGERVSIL
Redox H2O2 prof: compounds producing H2O2 with reducing agent – biochemical, NIH compound library profiling, artefact control for MLSCN library redox annotation, primary screen; DTT-dependent redox cycling H2O2, phenol red/HRP absorbance; 100% = 100 µM peroxide control, 0% = buffer; activation, % at 10 µM; actives 0.03% (n = 200,000);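 active = activation of at least 50% relative to the plate's high and low controls in the primary single-dose screen; inactive = activation below 50%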;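 note: compound incubated with DTT at 0.8 mM final as the reducing agent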
ROMK primary: human ROMK K+ channel modulation, primary screen; P48048; Tet-inducible ROMK, thallium flux fluorescence; actives lie on both sides; B-score at 10 µM; actives 2% (n = 130,000); AID 1918;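 active = signal ratio slope over the read window, or its plate-corrected B-score, at least 3 SD from the plate mean, either direction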;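 note: B-score of the F/F0 ratio slope over 7 to 12 s after thallium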
MDM2 E3 inh: Mdm2 E3 ligase (human) inhibition; signal enhancement, % at 5 µM; Q00987; cell-based MDM2 ubiquitination luciferase reporter, 2 h; 0 = plate control, 100 = twice control, blank-subtracted; actives 0.11% (n = 210,000);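 active = signal enhancement of 30% or more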;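 note: luminescence tracks abundance of the self-degrading MDM2-luciferase fusion protein; higher signal means inhibition of MDM2 E3 ligase activity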
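Timing – 2 h compound exposure at 37 °C · Assay system – mammalian cells stably expressing self-ubiquitinating, self-degrading MDM2 E3–luciferase fusion · Amount – 2000 cells seeded into each well · Measure – % luminescence enhancement versus blank-corrected plate control mean · Measured by – SteadyLite luminescence, 15 min reagent step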
KCC2 secondary: KCC2 (human) modulation, secondary assay | shares compounds with KCC2 mod | HEK293-KCC2, thallium flux, FluoZin2 fluorescence; stronger effect = higher value | normalised thallium flux (F/F0 slope) at 10 µM | actives 15% (n = 3,700);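 active = thallium flux slope above the same plate's solvent-only control mean plus 3 SD; inconclusive = the two replicate wells disagree; inactive = no significant difference from solvent-only control wells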
KCC2 bumet counter: thallium flux persisting under bumetanide in KCC2 cells, counter-screen secondary assay | shares compounds with KCC2 mod | AID 1714 | actives 49% (n = 3,700) | HEK293-KCC2 + bumetanide/ouabain, thallium flux FluoZin2; stronger effect = higher value | normalized thallium flux at 10 µM;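 active = thallium entry rate above the same plate's blocked-transporter control wells by more than 3 SD; inconclusive = the two repeat wells disagree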;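 note: raw slope of fluorescence over initial fluorescence between 10 and 20 s after thallium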
KCC2 secondary2: confirmation of human KCC2 transport modulators; normalized thallium flux at 10 µM; shares compounds with KCC2 mod; HEK293-KCC2, thallium flux FluoZin2 fluorescence; actives lie on both sides; F/F0 rise rate, 10–20 s post-thallium; actives 23% (n = 3,700);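 active = thallium flux slope more than 3 SD above or below the plate's solvent-only control mean, mostly below; inconclusive = the two repeat wells disagreed; inactive = no significant shift from solvent-only controls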;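 note: raw slope with 0.1% DMSO as baseline and bumetanide as block control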
HEK293 Tl flux: counter-screen for KCC2 modulators: effect in parental HEK293 cells; shares compounds with KCC2 mod; thallium flux rate (normalised fluorescence) at 10 µM; thallium flux FluoZin2, ouabain; baseline-ratio fluorescence slope, 10–20 s after thallium; AID 1716; actives 46% (n = 3,700);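 active = thallium flux rate significantly above the same plate's solvent-only control wells, beyond their mean plus 3 SD; inconclusive = the two replicate wells gave conflicting results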
KCC2 ouabain: confirmation of human KCC2 modulators with ouabain; AID 1717; actives 48% (n = 3,700); HEK293-KCC2, thallium flux FluoZin2 fluorescence; bidirectional: low = inhibitor, high = activator; shares compounds with KCC2 mod; raw Tl+ flux slope (below DMSO = inhibition, above = activation) at 10 µM;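 active = thallium flux slope beyond 3 SD from same-plate DMSO control mean in most replicates, usually higher, sometimes lower; inconclusive = repeat tests gave conflicting results; inactive = no significant difference from controls in most replicates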;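 note: slope of initial-normalized fluorescence between seconds 10 and 20 after thallium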
HEK293 Tl flux2: acts in parental HEK cells, second KCC2 counter-screen | shares compounds with KCC2 mod | HEK293 parental, thallium flux FluoZin-2 fluorescence slope | thallium flux slope at 10 µM | actives 33% (n = 3,700) | AID 1718;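 active = thallium flux slope above the same plate's solvent-control mean plus 3 SD in both duplicate wells; inconclusive = duplicate wells that disagreed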;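 note: run without ouabain in cells lacking the KCC2 cotransporter; slope of fluorescence scaled to its starting value between 10 and 20 s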
* hit, by the source's call; ? = inconclusive; nt = no result shown. Only some compounds are listed: those with a hit (about 3.4% of all), similar ones and a draw of the others.

SMILES | p97 inhibitor | KCC2 mod | PKD1 inh | Redox H2O2 prof | ROMK primary | MDM2 E3 inh | KCC2 secondary | KCC2 bumet counter | KCC2 secondary2 | HEK293 Tl flux | KCC2 ouabain | HEK293 Tl flux2
Cc1sc(NC(=O)CSC2=NCCS2)nc1-c1ccccc1 | -2 | nt | -3 | 0 | -0.25 | -20 | 0.0078 | 0.0041 | 0.033 | 0.0039 | 0.019 | 0.011
Cc1ccc(-n2c(COc3cccc(C)c3)n[nH]c2=S)cc1 | 3 | 5.6* | 7 | -1 | nt | 16 | 0.0076 | 0.064* | 0.034 | 0.016* | 0.036* | 0.021*
C=CCn1c(C)cc(C2=NNC(=NCc3ccccc3)SC2)c1C | 6 | 0.48 | -6 | 0 | -0.73 | 18 | nt | nt | nt | nt | nt | nt
COc1ccc(C(=O)C2CCCN(C(=O)c3noc4c3CCCC4)C2)c(C)c1 (centres undefined) | -2 | nt | 0 | -2 | 0.23 | -9 | 0.0064 | 0.004 | 0.028 | ? | 0.017 | 0.01
CCOc1ccc(OCC)c(NS(=O)(=O)c2cccc3nsnc23)c1 | 2 | 18* | -5 | -2 | nt | -11 | 0.013* | 0.073* | 0.035 | 0.027* | 0.035* | 0.013*
CCc1ccc(S(=O)(=O)NC(=S)NC2CCCCC2)cc1 | 0 | 32* | -2 | 0 | -0.14 | -6 | 0.026* | 0.071* | ? | 0.05* | 0.06* | 0.018*
COc1ccccc1N(C(=O)CNC(=O)c1ccco1)C(C(=O)NC1CCCC1)c1ccncc1 (centres undefined) | 4 | 0.48 | -3 | -4 | nt | -4 | nt | nt | nt | nt | nt | nt
O=C(NCC1CCCO1)C(c1cccs1)N(C(=O)c1ccc(-c2ccccc2)[nH]1)C1CCCC1 (centres undefined) | -5 | -5.7* | 2 | 0 | nt | -11 | 0.01 | 0.0064 | ? | 0.0068 | 0.015* | 0.011
Cc1ccc(C(=O)Nc2ncc(Cc3ccc(F)cc3)s2)o1 | 0 | -4.8* | 6 | 4 | nt | -4 | 0.0075 | 0.007 | 0.031 | ? | 0.018 | ?
CC(=O)OCC1O[C@@H](O[C@@H]2C[C@H]3C(C)(C)[C@H](OC(C)=O)CC[C@]3(C)[C@H]3CC[C@]45C[C@]4(CC[C@H]5[C@@H](C)C[C@@H](O)[C@H](O)C(C)(C)O)[C@@]32C)[C@H](O)[C@@H](O)[C@@H]1O (some centres undefined) | -16 | 1.4 | -10 | 0 | 0.16 | nt | nt | nt | nt | nt | nt | nt
CC1=CN2C(=N)/C(=C/c3ccc(C)o3)C(=O)N=C2S1 | -1 | 8.8* | 4 | 1 | nt | -29 | 0.01 | 0.028* | 0.032 | 0.013* | 0.023 | ?
CN1CCN(CC(=O)O)CC1 | 5 | 0.49 | -6 | 0 | 0.19 | -6 | nt | nt | nt | nt | nt | nt
CCN(CC)C(=S)NC(=O)c1cccnc1 | 5 | -0.028 | -3 | 0 | 0.51 | -2 | nt | nt | nt | nt | nt | nt
CN(C)C(=O)N1CCC(C(=O)NC2CCCCCCC2)CC1 | 2 | 0.35 | -3 | 2 | nt | -18 | nt | nt | nt | nt | nt | nt
O=C1c2ccccc2C(=O)N1c1ncn[nH]1 | 2 | -0.68 | nt | nt | nt | -10 | nt | nt | nt | nt | nt | nt
CN1CCN(C(=S)NC(=O)/C=C/c2ccccc2)CC1 | 3 | -0.82 | 0 | 0 | -0.51 | -26 | nt | nt | nt | nt | nt | nt
Cc1nc(/C(N)=N/OC(=O)c2cccc(Cl)c2)c(C(F)(F)F)o1 | 3 | -0.31 | nt | nt | nt | -5 | nt | nt | nt | nt | nt | nt
COc1ccccc1CC(=O)NC1CC(C)(C)NC(C)(C)C1 | 5 | -0.34 | 11 | -1 | nt | -19 | nt | nt | nt | nt | nt | nt
CCOc1ccccc1CNC(=O)C1CCN(c2nc3ccccc3o2)CC1 | -10 | nt | -5 | -1 | -1.5 | -4 | 0.017 | ? | ? | 0.007 | 0.014 | 0.0097
O=C(c1ccc(N2CCCCCC2)c([N+](=O)[O-])c1)N1CCc2ccccc21 | 9 | -6.7* | -17 | 1 | -0.031 | 8 | 0.015 | ? | 0.023* | 0.0071 | 0.012 | 0.0094
Cc1ccc(C)c(NC(=S)N/N=C2/CCCCc3ccccc32)c1 | 1 | 9.6* | 2 | 0 | 0.16 | 5 | 0.0064 | 0.036* | 0.047* | 0.037* | 0.038* | 0.038*
O=C(NC1CCCCC1)C(c1ccncc1)N(Cc1ccccc1)C(=O)c1ccc(-c2ccccc2)[nH]1 (centres undefined) | 2 | -1.9 | -14 | 1 | nt | -4 | nt | nt | nt | nt | nt | nt
COc1cc(NC(=O)CN2CC(c3ccccc3)CC2=O)cc(OC)c1 (centres undefined) | 2 | 0.53 | -6 | 0 | nt | -12 | nt | nt | nt | nt | nt | nt
c1ccc2c(c1)oc1c(Nc3ccc4c(c3)OCO4)ncnc12 | -5 | nt | -11 | 1 | nt | -11 | nt | nt | nt | nt | nt | nt
CCSCc1nnc(SCC(=O)Nc2nc3ccccc3s2)n1C | 1 | -0.7 | -3 | 0 | -0.58 | 0 | nt | nt | nt | nt | nt | nt
SMILES | p97 inhibitor | KCC2 mod | PKD1 inh | Redox H2O2 prof | ROMK primary | MDM2 E3 inh | KCC2 secondary | KCC2 bumet counter | KCC2 secondary2 | HEK293 Tl flux | KCC2 ouabain | HEK293 Tl flux2
COc1ccc(-n2cc(CNC3CCN(C)CC3)c(-c3cccc(F)c3)n2)cc1 | 0 | 1.8 | 4 | 1 | -1.9 | -13 | nt | nt | nt | nt | nt | nt
Cc1cccc(NC(=S)N=Nc2c(O)n(CN3CCOCC3)c3ccccc23)c1C | 6 | 5.3* | 0 | 0 | nt | -3 | 0.024* | 0.021* | 0.035 | 0.012* | 0.026* | 0.012*
O=C(NC(=S)Nc1ccc(CN2CCCCC2)cc1)c1ccco1 | -2 | 4* | -11 | 0 | -0.35 | -4 | 0.0094 | 0.035* | 0.034 | 0.015* | 0.042* | ?
Cc1cccc(C(=O)NC(=S)Nc2ccccc2C(=O)O)c1 | 4 | -0.087 | 4 | 1 | -0.82 | -9 | nt | nt | nt | nt | nt | nt
CCOC(=O)c1c(C)nc(C)c(C(=O)OCC)c1-c1cccnc1 | 2 | 0.019 | nt | nt | nt | -65 | nt | nt | nt | nt | nt | nt
S=C(Nc1ccccc1)Nc1nc2ccccc2n1CCOc1ccc(Br)cc1 | 0 | 3.4* | 7 | 1 | nt | -21 | 0.0099 | 0.032* | 0.031 | 0.01* | 0.023 | ?
O=c1cc(CN2CCc3ccccc32)c2ccc(O)cc2o1 | 8 | nt | 0 | -1 | -0.089 | -19 | 0.0089 | 0.0062 | 0.038 | 0.0035 | 0.018* | 0.01
CC(C)(C)c1ccc(/C=N/NC(=S)Nc2cccnc2)cc1 | -4 | 12* | -6 | 0 | 1.8 | -94 | 0.01 | 0.032* | 0.03 | 0.012* | ? | 0.011*

From PubChem BioAssay
